Hits are enriched below; roughly 0.58% of the tested compounds scored in any of these assays.
Cneo AK release – causes C. neoformans cell lysis; 360,000 tested, 0.2% active; lysis activity, % at 15 µM; adenylate kinase release luminescence, 4 h; normalised: neutral wells 0, clomiphene wells 100; AID 651654;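 active = mean lysis activity across replicates of at least 80%, whatever share of replicates individually reach that level; inactive = mean lysis activity below 80%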
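Test system: log-phase Cryptococcus neoformans yeast cells. Input: 5 × 10^6 yeast cells/mL. Medium: fresh YPD growth medium. Doses: single dose. Incubation: static 4 h at 37 °C with compound, 1 h detection. Measured by: luminescent adenylate kinase detection reagent. Read-out: signal increase indicating cell lysis. Benchmarks: Clomiphene.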
PglD inh – inhibitors of Campylobacter jejuni PglD acetyltransferase; inhibition, % at 12.5 µM; purified PglD enzyme, DTNB colorimetric CoA detection; 360,000 tested, 0.098% active; AID 602405; in the data active = inhibition above about 16%, passing the limit was not always enough
PDI turbidity – blocks human protein disulfide isomerase activity; P07237; inhibition, % at 10 µM; AID 588391; 350,000 tested, 0.052% active; PDI insulin aggregation turbidity, A650, 90 min;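 active = mean inhibition across replicates of 30% or more, whatever share of single replicates reach that level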
Target sequence (P07237 whole entry, looked up): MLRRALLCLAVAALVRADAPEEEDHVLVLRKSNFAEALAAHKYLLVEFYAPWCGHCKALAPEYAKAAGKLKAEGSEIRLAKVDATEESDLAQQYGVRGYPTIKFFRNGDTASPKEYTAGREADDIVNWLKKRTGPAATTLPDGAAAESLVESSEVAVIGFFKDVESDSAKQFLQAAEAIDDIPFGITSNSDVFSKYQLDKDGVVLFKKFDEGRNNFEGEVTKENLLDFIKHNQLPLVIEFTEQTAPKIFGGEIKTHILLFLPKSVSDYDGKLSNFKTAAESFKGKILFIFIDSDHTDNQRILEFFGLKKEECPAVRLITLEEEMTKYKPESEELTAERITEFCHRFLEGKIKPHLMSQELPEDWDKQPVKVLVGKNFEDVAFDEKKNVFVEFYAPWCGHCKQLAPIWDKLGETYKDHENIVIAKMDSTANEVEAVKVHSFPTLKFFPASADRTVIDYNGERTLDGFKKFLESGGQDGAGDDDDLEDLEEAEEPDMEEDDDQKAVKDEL
ERp5 block – blocks human ERp5 reductase activity on insulin; Q15084; ERp5 insulin aggregation, absorbance 650 nm, 90 min; 350,000 tested, 0.05% active; inhibition, % at 9.99 µM;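 active = mean replicate inhibition above about 25%, with every replicate also reaching it, limit read from the data, passing the limit was not always enough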
PvdQ inh – P. aeruginosa PvdQ acylase inhibition; AID 488965; inhibition, % at 10 µM; purified PvdQ acylase, fluorescence plate reader; 340,000 tested, 0.063% active; in the data active = inhibition above about 30%, passing the limit was not always enough;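 note: 0% = vehicle neutral wells and 100% = reference inhibitor wells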
miR-122 sensor – inhibitors of miR-122 in Huh7 cells | Huh7 miR-122 Renilla luciferase sensor, 48 h; neutral wells = 0, positive control = 100 | activation (reporter increase), % at 12.5 µM | 340,000 tested, 0.3% active | AID 602342;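 active = mean replicate activation score at least 90 and every replicate individually at or above 90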;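 note: higher luciferase means less miR-122 activity so hits act as miR-122 inhibitors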
Starred values were filed as active, the others as inactive; u = inconclusive; x = not tested or not shown; ! = repeats disagree; [ ] = remark or other dose.

SMILES	Cneo AK release	PglD inh	PDI turbidity	ERp5 block	PvdQ inh	miR-122 sensor
CCCNC(=O)[C@H]1[C@H](CO)[C@H]2Cn3c(ccc(/C=C/c4ccccc4)c3=O)[C@@H]1N2C(C)=O	13.7	0.6	x	71.5*	x	4.9[16.7 µM]
Cc1ccc(S(=O)(=O)N[C@H]2CC[C@H](CC(=O)NCc3ccccc3F)O[C@H]2CO)cc1	99.7*	1.7	x	-1.9	x	x
C[C@@H]1CN([C@H](C)CO)C(=O)Cc2cc(NC(=O)Nc3ccc(F)cc3)ccc2O[C@@H]1CN(C)S(=O)(=O)c1ccccc1	0.1	8.9	x	1.2	x	-2.5[16.7 µM]
N#Cc1ccc(C(=O)N(Cc2ccco2)c2c(N)n(Cc3ccccc3)c(=O)[nH]c2=O)cc1	0.6	-0.3	33.2*	-7.3	-9.4	-4.9
CCN(CC)S(=O)(=O)c1ccc(Cl)c(NC(=S)NC(=O)C2CCCC2)c1	1.9	-0.1	-2.5	0.4	3.9	-1.9
COC(=O)c1ccc(Nc2nnc(-c3ccc(C)c(S(=O)(=O)NCC4CCCO4)c3)c3ccccc23)cc1 (configuration not stated)	1.0	-0.1	-2.1	x	19.0	249.7*
COc1ccccc1NS(=O)(=O)c1cc([N+](=O)[O-])ccc1N/N=C/c1c(C)[nH]c2ccccc12	-8.8	8.1	-3.6	x	-21.9	19.5
O=C(C[C@H]1C=C[C@H](NC(=O)c2ccccc2)[C@@H](CO)O1)NCc1ccncn1	-2.0	-1.5	x	5.5	x	x
C[C@H]1CCCCO[C@H](CN(C)C(=O)C2CCCCC2)[C@@H](C)CN([C@@H](C)CO)C(=O)c2cc(NS(=O)(=O)c3ccc(F)cc3)ccc2O1	3.8	-0.6	x	0.7	x	6.0[16.7 µM]
COc1ccc(S(=O)(=O)Nc2ccc(S(=O)(=O)N3CCOCC3)cc2)cc1C	2.8	9.9	3.4	x	-8.1	36.7
Cc1noc(C)c1NC(=O)N(C)C[C@@H]1Oc2ccc(NC(=O)C3CCCCC3)cc2CC(=O)N([C@@H](C)CO)C[C@@H]1C	6.5	0.1	x	-1.2	x	-5.1[16.7 µM]
C[C@H]1CN([C@@H](C)CO)C(=O)c2cc(Br)cnc2O[C@@H]1CN(C)Cc1ccccn1	107.5*	3.5	x	1.8	x	-3.4[16.7 µM]
CN(c1cccc(NC(=O)c2ccc(Cl)c(S(=O)(=O)Nc3ccccc3)c2)c1)S(C)(=O)=O	0.0	-1.4	-8.9	x	1.1	197.0*
Cc1ccc2nc(-c3ccc(O)cc3)oc2c1	-10.2	0.7	7.2	-2.6	31.8*	-6.3
N=c1c2ccccc2nnn1-c1ccccc1[N+](=O)[O-]	x	x	15.4	-3.1	4.9	160.6*
CC(Oc1ccccc1)c1ccnn1S(=O)(=O)c1ccccc1 (configuration not stated)	-1.7	10.6	2.0	x	-1.9	x
C[C@@H]1CN([C@H](C)CO)C(=O)Cc2cc(NC(=O)C3CC3)ccc2O[C@@H]1CN(C)S(C)(=O)=O	1.2	-0.7	x	-10.2	x	0.8[16.7 µM]
CC(=O)Nc1nnc(S(N)(=O)=O)s1	0.5	0.4	-5.7	2.7	-1.8	35.3
Cc1cc(NC(=O)c2ccc([N+](=O)[O-])cc2Cl)no1	-6.1	4.4	-6.8	-2.5	40.3*	0.3
C[C@@H]1CN([C@H](C)CO)C(=O)c2cccc(NS(=O)(=O)c3ccc(F)cc3)c2O[C@H]1CN(C)CC1CC1	-7.8	0.1	x	-5.2	x	-0.9[16.7 µM]
Cc1ccc(C(=O)Nc2ccccc2C(=O)O)cc1S(=O)(=O)Nc1ccccc1	1.7	2.6	5.9	0.4	10.1	91.7*
COc1ccc(C2c3ccc(O)cc3Oc3ncn4nc(-c5cccnc5)nc4c32)cc1OC (configuration not stated)	x	x	41.4*	10.9	-7.4	x
CC(=O)c1sc(NC(=O)c2cc(-c3ccccc3)nn2-c2ccccc2)nc1C	81.0*	-6.7	-6.2	0.0	-4.4	-7.8
O=C(COC(=O)c1ccc([N+](=O)[O-])s1)NCCc1ccccc1	-0.5	4.3	-0.1	-1.3	7.4	5.3
C[C@H]1CN([C@@H](C)CO)C(=O)Cc2cc(NC(=O)C3CC3)ccc2O[C@@H]1CN(C)C(=O)Nc1cccc2ccccc12	111.4*	-1.0	x	1.0	x	-0.6[16.7 µM]
SMILES	Cneo AK release	PglD inh	PDI turbidity	ERp5 block	PvdQ inh	miR-122 sensor
CC1CCCN(S(=O)(=O)c2ccc(Br)s2)C1 (configuration not stated)	-5.1	0.6	-2.4	4.5	-10.8	7.8
CCN(CC)c1ccc(S(=O)(=O)Nc2cc(Cl)ccc2Cl)cc1NC(=S)NC(=O)C1CCCC1	-1.1	-4.8	11.9	u	-0.4	284.6*
CCOc1ccc(NS(=O)(=O)c2ccc(NC(=S)NC(=O)C(C)C)cc2)cc1	-1.6	2.2	-16.5	x	-4.7	115.1*
C[C@H]1CN([C@@H](C)CO)S(=O)(=O)c2ccc(Br)cc2O[C@@H]1CN(C)C(=O)CCN1CCCCC1	80.5*!	3.4	-3.9	-0.3	x	-4.5
Cc1ccc(S(=O)(=O)Nc2cccc(S(=O)(=O)N3CCCC3)c2)cc1C	-0.8	-5.4	2.6	-1.1	-4.8	122.5*
Cc1cc(C)c(C)c(S(=O)(=O)Nc2ccc(C(=O)N3CCCC3)cc2)c1C	2.8	0.9	12.6	-3.2	-4.5	135.1*
CC1CCCC(C)N1S(=O)(=O)c1ccc(Cl)cc1 (configuration not stated)	3.4	-5.3	-5.2	-3.5	-13.1	-6.3
COc1ccc(S(=O)(=O)N(C)C[C@H]2Oc3c(NC(=O)c4cc(C)nn4C)cccc3C(=O)N([C@@H](C)CO)C[C@H]2C)cc1	-0.5	-1.8	x	-0.4	x	0.9[16.7 µM]
COc1cc(C)c(S(=O)(=O)Nc2ccccc2F)cc1C	1.0	12.4	10.4	x	-16.5	123.5*
O=C1NC[C@H](Cc2ccc(O)cc2)N(CC2CCCCC2)C1=O	4.4	3.6	34.4*	6.2	-3.7	-3.1
Cc1cc(C(=O)Nc2cccc3c2O[C@H](CN(C)Cc2ccc(C(F)(F)F)cc2)[C@@H](C)CN([C@H](C)CO)C3=O)n(C)n1	20.2	-0.9	x	-3.4	x	276.3*[16.7 µM]
COc1ccccc1-c1cnc2c(c1)C(=O)N([C@H](C)CO)C[C@H](C)[C@@H](CN(C)Cc1ccc(F)cc1)O2	-1.6	-1.9	x	0.4	x	51.3[16.7 µM]
C[C@@H]1CCCCO[C@H](CN(C)C(=O)c2ccccc2)[C@H](C)CN([C@@H](C)CO)C(=O)c2cc(NC(=O)CCCCCC(=O)Nc3ccccc3N)ccc2O1	-1.2	1.8	x	4.2	x	-5.0[16.7 µM]
COc1cccc(NS(=O)(=O)c2cc(C)sc2C)c1	-1.8	3.5	-5.5	x	8.8	121.4*
C/C=C/c1ccc([C@H]2[C@H](CO)N3C(=O)CN(C(=O)Nc4ccc(F)cc4)C[C@@H]23)cc1	x	x	x	-0.3	x	x
COc1ccc(NC(=O)Nc2ccc3c(c2)C(=O)N([C@H](C)CO)C[C@H](C)[C@@H](CN(C)C(=O)CCC(F)(F)F)OCCCC[C@@H](C)O3)cc1	0.0	1.4	x	x	x	1.7[16.7 µM]
Cn1cnc(S(=O)(=O)N2CC[C@@H]3[C@H]2c2cc(C#Cc4ccc(F)cc4)ccc2N[C@@H]3CO)c1	0.4	0.5	x	2.9	x	2.8[16.7 µM]
Cc1ccc(S(=O)c2snnc2C)cc1 (configuration not stated)	0.7	-6.3	8.7	1.6	6.2	x

Screening results as filed in PubChem.
